{"source": "paper PMC3700807", "about": "(Planta medica, 2011)", "key": {"[1]": {"test_system": "Cryptococcus neoformans (ATCC 90113)", "assay": "Antimicrobial susceptibility assay, C. neoformans", "type": "cell-based", "conditions": "highest test concentration 20 μg/mL", "summary_of_the_method": "(§1)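 Yeasts were tested by a modified CLSI broth-dilution method, with growth monitored by optical density. Amphotericin B was the drug control in each assay. IC50 (50% inhibition vs controls) was curve-fitted from duplicate readings. MIC is the lowest concentration allowing no detectable growth. For MFC, 5 μL from each clear well was plated on agar and incubated until growth was seen.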"}, "[2]": {"test_system": "C. glabrata (ATCC 90030)", "assay": "Antimicrobial susceptibility assay, C. glabrata", "type": "cell-based", "conditions": "highest test concentration 20 μg/mL", "summary_of_the_method": "as §1"}, "[3]": {"test_system": "Staphylococcus aureus (ATCC 29213)", "assay": "Antimicrobial susceptibility assay, S. aureus", "type": "cell-based", "conditions": "highest test concentration 20 μg/mL", "summary_of_the_method": "(§2)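 Bacteria were tested by a modified CLSI broth-dilution method, with growth read as optical density. Ciprofloxacin was the drug control in each assay. IC50 (50% inhibition relative to controls) was fitted from duplicate readings. MIC is the lowest concentration with no detectable growth. For MBC, 5 μL from each clear well was transferred to agar and incubated until growth appeared.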"}, "[4]": {"test_system": "C. krusei (ATCC 6258)", "assay": "Antimicrobial susceptibility assay, C. krusei", "type": "cell-based", "conditions": "highest test concentration 20 μg/mL", "summary_of_the_method": "as §1"}, "[5]": {"test_system": "Leishmania donovani promastigotes", "assay": "Antileishmanial assay, promastigotes", "type": "cell-based", "conditions": "26 °C, 72 hours; mean ± S.D. of three observations"}, "[6]": {"test_system": "Leishmania donovani axenic amastigotes", "assay": "Antileishmanial assay, axenic amastigotes", "type": "cell-based", "conditions": "37 °C, 72 hours; mean ± S.D. of three observations"}, "[7]": {"test_system": "Candida albicans (ATCC 90028)", "assay": "Antimicrobial susceptibility assay, C. albicans", "type": "cell-based", "conditions": "highest test concentration 20 μg/mL", "summary_of_the_method": "as §1"}, "[8]": {"test_system": "Leishmania donovani amastigotes in THP1 macrophage cultures", "assay": "Antileishmanial macrophage-amastigote assay", "type": "cell-based", "conditions": "amastigotes in THP1 macrophage cultures; mean ± S.D. of three observations"}, "[9]": {"test_system": "Aspergillus fumigatus (ATCC 204305)", "assay": "Antimicrobial susceptibility assay, A. fumigatus", "type": "cell-based", "conditions": "highest test concentration 20 μg/mL", "summary_of_the_method": "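Broth-dilution susceptibility test in medium with 5% Alamar Blue for growth detection. Amphotericin B was the drug control in each assay. IC50 (50% inhibition vs controls) was curve-fitted from duplicate readings. MIC is the lowest concentration with no detectable growth. For MFC, 5 μL from each clear well was moved to agar and incubated until growth appeared.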"}, "[10]": {"test_system": "Mycobacterium intracellulare (ATCC 23068)", "assay": "Antimicrobial susceptibility assay, M. intracellulare", "type": "cell-based", "conditions": "highest test concentration 20 μg/mL", "summary_of_the_method": "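Mycobacterium intracellulare (ATCC 23068) was tested by a modified broth susceptibility method, with growth detected in medium containing 5% Alamar Blue. IC50 was fitted against untreated controls from duplicate readings. MIC was taken as the lowest concentration with no detectable growth. For MBC, clear wells were subcultured onto agar and incubated until growth appeared. Ciprofloxacin was included as the drug control in each assay.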"}, "[11]": {"test_system": "methicillin-resistant S aureus (MRSA, ATCC 33591)", "assay": "Antimicrobial susceptibility assay, MRSA", "type": "cell-based, Staphylococcus aureus", "conditions": "highest test concentration 20 μg/mL", "summary_of_the_method": "as §2"}, "[12]": {"test_system": "Plasmodium falciparum D6 (chloroquine-sensitive clone)", "assay": "In vitro antiplasmodial assay", "type": "cell-based", "conditions": "chloroquine-sensitive clone D6"}, "[13]": {"test_system": "Transformed THP1 cells", "assay": "Cytotoxicity to PMA transformed THP1 cells", "type": "cell-based"}, "[14]": {"test_system": "VERO cells", "assay": "Cytotoxicity to VERO cells", "type": "cell-based"}, "[15]": {"test_system": "Plasmodium falciparum W2 (chloroquine-resistant clone)", "assay": "In vitro antiplasmodial assay", "type": "cell-based", "conditions": "chloroquine-resistant clone W2"}}}
{"smiles": "C[C@@H]1N[C@H](CCCCCCCCCCc2cc(CCCCCCCCCC[C@@H]3CC[C@H](O)[C@H](C)N3)c3[n+](c2)CCC3)CC[C@@H]1O", "note": "[Compound 7, juliprosine]", "values": [{"measurement": "C. neoformans IC50", "setting": "[1]", "value": 0.17, "unit": "µg/mL"}, {"measurement": "C. neoformans MFC", "setting": "[1]", "value": 0.63, "unit": "µg/mL"}, {"measurement": "C. neoformans MIC", "setting": "[1]", "value": 0.63, "unit": "µg/mL"}, {"measurement": "C. glabrata IC50", "setting": "[2]", "value": "-/-/- ((-) = Not active at the highest test concentration of 20 μg/mL)"}, {"measurement": "C. glabrata MFC", "setting": "[2]", "value": "-/-/- ((-) = Not active at the highest test concentration of 20 μg/mL)"}, {"measurement": "C. glabrata MIC", "setting": "[2]", "value": "-/-/- ((-) = Not active at the highest test concentration of 20 μg/mL)"}, {"measurement": "S. aureus IC50", "setting": "[3]", "value": 3.0, "unit": "µg/mL"}, {"measurement": "S. aureus MBC", "setting": "[3]", "value": 10, "unit": "µg/mL"}, {"measurement": "S. aureus MIC", "setting": "[3]", "value": 5.0, "unit": "µg/mL"}, {"measurement": "C. krusei IC50", "setting": "[4]", "value": "-/-/- ((-) = Not active at the highest test concentration of 20 μg/mL)"}, {"measurement": "C. krusei MFC", "setting": "[4]", "value": "-/-/- ((-) = Not active at the highest test concentration of 20 μg/mL)"}, {"measurement": "C. krusei MIC", "setting": "[4]", "value": "-/-/- ((-) = Not active at the highest test concentration of 20 μg/mL)"}, {"measurement": "Leishmania donovani Promastigotes IC50", "setting": "[5]", "value": "1.38 ± 0.23", "unit": "µg/mL"}, {"measurement": "Leishmania donovani Promastigotes IC90", "setting": "[5]", "value": "5.85 ± 0.72", "unit": "µg/mL"}, {"measurement": "Leishmania donovani Axenic Amastigotes IC50", "setting": "[6]", "value": "2.58 ± 0.37", "unit": "µg/mL"}, {"measurement": "Leishmania donovani Axenic Amastigotes IC90", "setting": "[6]", "value": "29.8 ± 4.3", "unit": "µg/mL"}, {"measurement": "C. albicans IC50", "setting": "[7]", "value": "-/-/- ((-) = Not active at the highest test concentration of 20 μg/mL)"}, {"measurement": "C. albicans MFC", "setting": "[7]", "value": "-/-/- ((-) = Not active at the highest test concentration of 20 μg/mL)"}, {"measurement": "C. albicans MIC", "setting": "[7]", "value": "-/-/- ((-) = Not active at the highest test concentration of 20 μg/mL)"}, {"measurement": "Leishmania donovani Macrophage-Amastigotes IC50", "setting": "[8]", "value": "3.08 ± 0.43", "unit": "µg/mL"}, {"measurement": "Leishmania donovani Macrophage-Amastigotes IC90", "setting": "[8]", "value": "7.89 ± 1.91", "unit": "µg/mL"}, {"measurement": "A. fumigatus IC50", "setting": "[9]", "value": "-/-/- ((-) = Not active at the highest test concentration of 20 μg/mL)"}, {"measurement": "A. fumigatus MFC", "setting": "[9]", "value": "-/-/- ((-) = Not active at the highest test concentration of 20 μg/mL)"}, {"measurement": "A. fumigatus MIC", "setting": "[9]", "value": "-/-/- ((-) = Not active at the highest test concentration of 20 μg/mL)"}, {"measurement": "M. intracellulare IC50", "setting": "[10]", "value": 0.80, "unit": "µg/mL"}, {"measurement": "M. intracellulare MBC", "setting": "[10]", "value": 5, "unit": "µg/mL"}, {"measurement": "M. intracellulare MIC", "setting": "[10]", "value": 1.25, "unit": "µg/mL"}, {"measurement": "MRSA IC50", "setting": "[11]", "value": 3.03, "unit": "µg/mL"}, {"measurement": "MRSA MBC", "setting": "[11]", "value": 10, "unit": "µg/mL"}, {"measurement": "MRSA MIC", "setting": "[11]", "value": 5.0, "unit": "µg/mL"}, {"measurement": "P. falciparum D6 IC50", "setting": "[12]", "value": "170 ± 35", "unit": "ng/mL"}, {"measurement": "Cytotoxicity (Transformed THP1 cells) IC50", "setting": "[13]", "value": "19.5 ± 1.0", "unit": "µg/mL"}, {"measurement": "Cytotoxicity (Transformed THP1 cells) IC90", "setting": "[13]", "value": ">20", "unit": "µg/mL"}, {"measurement": "VERO IC50", "setting": "[14]", "value": ">23800", "unit": "ng/mL"}, {"measurement": "P. falciparum W2 IC50", "setting": "[15]", "value": "150 ± 60", "unit": "ng/mL"}]}
